How the values were obtained:
[1] = system: various cancer cell lines; details: cited from earlier work
A2780 cells [2] = test: Cell viability assay with ST03 and NAC; format: cell-based; details: 20 mM NAC, 20 nM ST03, 24 h
PA1 cells [3] = test: Spectrometric ROS measurement; format: cell-based
Outline: (§1)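 Plate-reader ROS: 20,000 cells/well plated; after 24 h washed in PBS. Incubated 1 h in PBS with 10 µM H2DCFDA plus various test-compound concentrations, with or without 20 mM NAC. Fluorescence read at ex 485/em 535. 200 µM H2O2 as positive control.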

PA1 cells [4] = test: Cell viability assay with ST03 and NAC; format: cell-based; details: 20 mM NAC, 20 nM ST03, 24 h
A2780 cells [5] = test: Spectrometric ROS measurement; format: cell-based
Outline: as §1

A2780 cells [6] = test: Immunoblotting of apoptosis-related proteins; format: cell-based
Outline: (§2)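 Treated and control cells lysed in RIPA buffer with protease inhibitors; protein measured by Bradford. 40 µg resolved by SDS-PAGE and transferred to PVDF. Bands probed with antibodies, detected by enhanced chemiluminescence and quantified by densitometry.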

A2780 cells [7] = test: Cell cycle analysis; format: cell-based; details: 48 h
Outline: (§3)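 Cells seeded at 1 × 10^5/well, then treated next day with 10, 50 or 75 nM for 48 h. PI (4 µg/ml) added for 5 min at RT. 10,000 events acquired by flow cytometry.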

MCF7 = test: MTT assay of human breast cancer cell lines; format: cell-based; details: 48 hours
PA1 cells [8] = test: Cell cycle analysis; format: cell-based; details: 48 h
Outline: as §3

[9] = system: Ehrlich ascites carcinoma (EAC) solid tumor; test: Chemopreventive effect in EAC solid tumor mice; format: in vivo, Swiss albino mice
Outline: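 Subcutaneous EAC thigh tumour model (1 × 10^6 cells). The treated group got 15 alternate-day doses of test compound (10 mg/kg b.wt) before tumour injection, none at inoculation, then 15 further doses after tumour injection. Compared with untreated controls, n = 5/group. Tumour volume was measured from day 7 after tumour injection, with body weight and physiological parameters. Two independent experiments.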

A2780 = test: Cytotoxicity on ovarian cancer cells compared to curcumin; format: cell-based
PA1 cells [10] = test: Immunoblotting of apoptosis-related proteins and MMP1; format: cell-based
Outline: as §2

PA1 cells [11] = test: JC-1 mitochondrial membrane potential assay; format: cell-based; details: 10, 50, 75 nM; 48 h
Outline: (§4)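 After 48 h test-compound treatment, cells were harvested and resuspended in staining buffer containing JC-1, 20 min in the dark at 37 °C, 5% CO2. Then resuspended in fresh buffer; 10,000 events acquired by flow cytometry. Valinomycin as positive control.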

Solubility in 0.6 N HCl = format: physicochemical
PA1 cells [12] = test: Real time PCR of mitochondrial OXPHOS genes; format: cell-based; details: 48 h
Outline: (§5)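 Total RNA extracted from cells treated with various test-compound concentrations. 2 µg RNA reverse-transcribed to cDNA. qPCR run in triplicate with primers for ND2, CYTB and ATPase 6.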

A2780 cells [13] = test: Real time PCR of mitochondrial OXPHOS genes; format: cell-based; details: 48 h
Outline: as §5

A2780 cells [14] = test: JC-1 mitochondrial membrane potential assay; format: cell-based; details: 10, 50, 75 nM; 48 h
Outline: as §4

A2780 cells [15] = test: Intracellular ROS, H2DCFDA flow cytometry; format: cell-based; details: 75 nM
Outline: (§6)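 Intracellular ROS: 1 × 10^5 cells per 35 mm dish exposed to test compound for 10, 20 and 30 min. Harvested, washed in PBS, stained with H2DCFDA for 30 min and analysed by flow cytometry. H2O2-treated cells as positive control. ROS taken as the histogram shift in median fluorescence intensity versus vehicle control.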

PA-1 cells = test: Cytotoxicity on ovarian cancer cells compared to curcumin; format: cell-based
[16] = Bioavailability study, plasma concentration by HPLC-UV; format: in vivo, Swiss albino mice
Outline: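 Swiss albino mice, n = 2/group, single oral or i.p. dose: test compound 10 mg/kg b.wt, curcumin 20 mg/kg b.wt. Blood sampled at 5, 10, 15 min and 1, 3, 6, 12, 24 h. Plasma protein-precipitated with an equal volume of acetonitrile. HPLC-UV at 1 mL/min, room temperature, detection 312 nm (test compound) or 369 nm (curcumin). Calibration curve in mouse plasma, 1–100 µM. Mean per time point.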

PA1 cells [17] = test: Intracellular ROS, H2DCFDA flow cytometry; format: cell-based
Outline: as §6

[18] = system: human breast cancer cell lines (MDA-MB-231, MDA-MB-468, MCF7); test: MTT assay of human breast cancer cell lines; format: cell-based; details: 48 h, read-out: IC50 (cytotoxicity)
PA1 cells [19] = test: Transwell migration assay; format: cell-based; details: 40 nM, 48 h treatment, 5 h migration
Outline: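 PA1 cells pretreated with various test-compound concentrations for 48 h, then 1 × 10^5 seeded into 8 µm-pore inserts in serum-free medium, complete medium below, 5 h. Inserts washed in PBS and fixed in 70% ethanol; non-migrated inner cells removed with cotton. Cells stained with 0.2% crystal violet, imaged and quantified by image analysis.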

[20] = system: Ehrlich ascites carcinoma (EAC) solid tumor; test: Antitumor activity in EAC solid tumor mice; format: in vivo, Swiss albino mice
Outline: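 EAC cells maintained by intraperitoneal passage in mice every 7 days. Day-7 ascites cells were diluted in PBS, and 1 × 10^6 cells were injected subcutaneously into the thigh. On day 7, caliper-measured tumours were allocated to groups of equal mean size, 5 animals/group, repeated three times (n = 15). Groups: untreated control or test compound 10 mg/kg b.wt i.p. every alternate day. Tumour size and body weight were recorded every alternate day; V = (ab2)/2.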

[21] = Toxicity in experimental animals; format: in vivo, Swiss albino mice
EAC tumor tissue = test: Histology; format: in vivo, Swiss albino mice; details: ST03 post-treatment
Outline: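 Tumour and organs (kidney, liver, spleen) collected at study end and fixed; paraffin sections (10 µm) H&E-stained. PCNA IHC on 5 µm tumour sections: 3% H2O2 in PBS, antigen retrieval by boiling in 10 mM sodium citrate pH 6. Blocked with 5% goat serum/1% BSA for 30 min. Mouse anti-PCNA 1:100 (1 h RT or overnight 4 °C), biotinylated anti-mouse IgG 1:200, streptavidin-HRP 1:1000, DAB-H2O2.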

tumor = details: cited from earlier work
xenograft models = details: twice-daily, nude mice; cited from earlier work
[22] = Swiss albino, mouse, plasma, ip, 10 mg/kg
[23] = Swiss albino, mouse, plasma, po, 10 mg/kg
[24] = Swiss albino, mouse, plasma, ip, 20 mg/kg
[25] = Swiss albino, mouse, plasma, po, 20 mg/kg

O=C1/C(=C/c2ccccc2)CN(C(=O)C(=O)N2C/C(=C\c3ccccc3)C(=O)/C(=C/c3ccccc3)C2)C/C1=C\c1ccccc1 [1,2-bis[(3E,5E)−3,5-dibenzylidene-4-oxo-1-piperidyl]ethane-1,2-dione, reference compound]
cytotoxic potency compared with curcumin ([1]; multiple cancer cell lines in vitro): greater potency than the parent compound curcumin

CC(=O)N[C@@H](CS)C(=O)O [NAC, N-acetylcysteine, reference compound]
cell death with ST03 in presence of NAC (A2780 cells [2]): decrease in cell death | effect of NAC on ST03 induced ROS (PA1 cells [3]; 20 mM NAC with ST03): blocked ST03 induced increase in ROS | cell death with ST03 in presence of NAC (PA1 cells [4]): decrease in cell death | effect of NAC on ST03 induced ROS (A2780 cells [5]; 20 mM NAC with ST03): blocked ST03 induced increase in ROS

O=C1/C(=C/c2ccccc2Cl)CN(C(=O)C(=O)N2C/C(=C\c3ccccc3Cl)C(=O)/C(=C/c3ccccc3Cl)C2)C/C1=C\c1ccccc1Cl [ST03, 1,2-bis[(3E,5E)-3,5-bis[(2-chlorophenyl)methylene]-4-oxo-1-piperidyl]ethane-1,2-dione]
p53 expression (A2780 cells [6]): upregulation | Bax expression (A2780 cells [6]; 40 nM): increase | Bcl2 expression (A2780 cells [6]; 40 nM): significant decrease | Cytochrome C (A2780 cells [6]; increasing concentrations): increase | cells accumulated at the sub G0/G1 stage (A2780 cells [7]; 50 nM): ~60% | cell cycle arrest (A2780 cells [7]; 10, 50, 75 nM): no notable cell cycle arrest | IC50 rank among breast cancer cell lines (MCF7): least IC50 | cells accumulated at the sub G0/G1 stage (PA1 cells [8]; 50 nM): ~70% | cell cycle arrest (PA1 cells [8]; 10, 50, 75 nM): no notable cell cycle arrest | pre and post-treatment compared with post-treatment alone ([9]; 10 mg/kg b.wt): better results than post-treatment alone | tumor growth vs controls ([9]; pre-treatment with 15 alternate doses of 10 mg/kg b.wt, then post-treatment): significant reduction in tumor growth | time to peak ROS levels (PA1 cells [3]; 20 mM ST03 as printed, 20 nM): 1 h | cytotoxicity relative to curcumin (A2780): 100 fold | p53 expression (PA1 cells [10]): upregulation | Bax expression (PA1 cells [10]; 40 nM): increase | Bcl2 expression (PA1 cells [10]; 40 nM): significant decrease | MMP1 expression (PA1 cells [10]; 40 nM): significant decrease | Cytochrome C (PA1 cells [10]; increasing concentrations): increase | potency relative to curcumin [1]: ~100 fold | selectivity of toxicity, cancer cells vs normal cells [1]: selectively induces toxicity in cancer cells compared to normal cells | JC1 green population (mitochondrial damage) (PA1 cells [11]): increase in the green population | solubility (Solubility in 0.6 N HCl): completely soluble | time to peak ROS levels (A2780 cells [5]; 20 mM ST03 as printed, 20 nM): 1 h | transcription of mitochondrially encoded OXPHOS genes (ND2, CYB, Atpase6) (PA1 cells [12]): decrease in the transcription | transcription of mitochondrially encoded OXPHOS genes (ND2, CYB, Atpase6) (A2780 cells [13]): decrease in the transcription | JC1 green population (mitochondrial damage) (A2780 cells [14]): increase in the green population | time at which the histogram shifted (ROS production) (A2780 cells [15]): 30 min | cytotoxicity on PA-1 compared with A2780 (PA-1 cells): better cytotoxicity on PA-1 cells | cytotoxicity relative to curcumin (PA-1 cells): 100 fold | Cmax [16, 22]: 98.4 µM | Tmax [16, 22]: 8 h | Cmax [16, 23]: 55.2 µM | Tmax [16, 23]: 2 h | half-life [16, 23]: 3 h | presence in plasma until ([16]; intraperitoneal): > 12 h | presence in plasma until ([16]; oral): > 12 h | bioavailability compared to curcumin ([16]; oral, ST03 10 mg/kg, curcumin 20 mg/kg): ~14 fold | detectable in plasma ([16]; route not given): up to 12 h | time at which ROS production was induced (PA1 cells [17]; 40 nM): 10 min | time at which ROS production was induced (PA1 cells [17]; 50 nM): ≤ 10 min | IC50 [18]: 166 to 301 nM | reduction in migration (PA1 cells [19]): 60% | spleen size vs untreated animals ([20]; 10 mg/kg b.wt i.p.): reduction in spleen size | tumor growth vs untreated control ([20]; 10 mg/kg b.wt i.p. every alternate day from day 7, 25 days): significant reduction in tumor growth | dosage sufficient to inhibit tumor growth without adverse systemic toxicity ([20]; 15 doses, tumor allograft): 10 mg/kg | histopathology of kidney, liver and spleen (H&E) ([21]; ST03 post-treatment): no pathological changes | RBC count ([21]; end of study): No significant change | WBC count vs control group ([21]; end of study): increase in the number of WBCs | body weight ([21]; pre- and post-treatment animals, 10 mg/kg b.wt): no notable weight reduction | ALT level ([21]; serum, end of study): No significant change | AST level ([21]; serum, end of study): No significant change | urea level ([21]; serum, end of study): No significant change | proliferating cells (PCNA staining) in tumor (EAC tumor tissue): reduction in proliferating cells | tumor cells in H&E stained tumor vs control tissue (EAC tumor tissue): significant reduction of tumor cells | Bcl2 in tumor extract (EAC tumor tissue; western blot): up-regulation

COc1cc(/C=C/C(=O)CC(=O)/C=C/c2ccc(O)c(OC)c2)ccc1O [curcumin, reference compound]
potency range [1]: ~10000 nM | Cmax [16, 24]: 2.7 µM | Tmax [16, 24]: 3 h | Cmax [16, 25]: 13.7 µM | Tmax [16, 25]: 0.25 h | dosage with antitumor activity in vivo (tumor): 800 mg/kg of body weight | effective dosage in xenograft models (xenograft models): 50 mg/kg b.wt
